Assay outcomes (PubChem BioAssay)
An excerpt weighted towards active compounds, which were near 2.4% of everything screened.
Rpn11 inh = blocks the human proteasome subunit Rpn11; human 26S proteasome, Ub4-pepOG fluorescence polarization; 20S core pre-blocked with epoxomicin; 360,000 compounds, 0.59% hits; O00487; inhibition, % at 20 µM;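 active = inhibition at 20 µM, scaled to each plate's controls, above about 33%, limit read from the data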
Neddyl block = cullin neddylation inhibition | P61081+Q13564 | TR-FRET cullin neddylation, biochemical | inhibition, % at 25 µM | AID 651699 | 360,000 compounds, 0.58% hits; in the data active = inhibition above about 36%
Target sequence (P61081 whole entry, looked up): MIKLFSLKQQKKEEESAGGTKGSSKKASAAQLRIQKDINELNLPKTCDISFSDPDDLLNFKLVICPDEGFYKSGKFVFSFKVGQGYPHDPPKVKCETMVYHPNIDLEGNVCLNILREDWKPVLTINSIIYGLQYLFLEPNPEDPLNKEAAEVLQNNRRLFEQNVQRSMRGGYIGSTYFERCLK
Target sequence (Q13564 whole entry, looked up): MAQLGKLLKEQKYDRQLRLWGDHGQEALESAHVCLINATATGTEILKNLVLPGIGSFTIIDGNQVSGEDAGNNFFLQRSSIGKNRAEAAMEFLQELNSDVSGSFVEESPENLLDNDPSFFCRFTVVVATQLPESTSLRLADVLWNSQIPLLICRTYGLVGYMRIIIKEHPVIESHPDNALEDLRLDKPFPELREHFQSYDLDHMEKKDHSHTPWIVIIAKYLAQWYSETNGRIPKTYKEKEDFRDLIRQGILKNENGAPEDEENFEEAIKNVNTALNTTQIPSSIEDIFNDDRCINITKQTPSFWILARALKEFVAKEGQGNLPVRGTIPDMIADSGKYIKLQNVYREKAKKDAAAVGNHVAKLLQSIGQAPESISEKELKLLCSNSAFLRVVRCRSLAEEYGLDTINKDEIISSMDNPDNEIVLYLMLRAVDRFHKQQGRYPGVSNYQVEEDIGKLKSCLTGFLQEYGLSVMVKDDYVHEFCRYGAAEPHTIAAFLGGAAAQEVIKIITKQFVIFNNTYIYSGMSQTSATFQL
PREPL inh = human PREPL enzyme inhibition; Q4J6C6; recombinant PREPL, fluorescence polarization activity-based probe; inhibition, % at 5.96 µM; 320,000 compounds, 0.68% hits; AID 2751; in the data active = inhibition above about 43%;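 also: 0% = enzyme with DMSO and 100% = wells lacking enzyme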
HNF4A DNA FP = change in binding of human HNF4 alpha to DNA | P41235 | HNF4a-FITC DNA binding, fluorescence polarization, 1 h | activity change, % at 10 µM | 360,000 compounds, 0.3% hits | AID 1224865; in the data active = activity change above about 30%, passing the limit was not always enough
CSN inh = inhibitors of human CSN-mediated cullin deneddylation; Q92905; Purified CSN, SCF-Nedd8-OG deneddylation, fluorescence polarization; inhibition, % at 12.5 µM; 360,000 compounds, 0.38% hits;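 active = pattern-corrected inhibition above about 35%, with an unprinted fluorescence ratio check between 0.5 and 1.5, limit read from the data, passing the limit was not always enough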;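 also: 0% = enzyme with substrate and 100% = substrate without enzyme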
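Test system: purified human Csn5 enzyme expressed in HEK293T cells. Amount: 0.24 nM enzyme. Reagent: SCFSkp2-Nedd8OG substrate at 10 nM final. Schedule: 90 min incubation of compound, enzyme and substrate at room temperature. Detection: fluorescence polarization. Read-out: % inhibition of substrate cleavage by Csn5.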
TbMetRS inhib = Trypanosoma brucei MetRS inhibition; purified T. brucei MetRS, ATP depletion, Kinase-Glo luminescence; inhibition, % at 11.9 µM; 360,000 compounds, 0.4% hits; AID 624268;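 active = inhibition above a per-plate cutoff of the control wells' mean inhibition plus 3 SD, cut at about 5.5% in these data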;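 also: 0% = DMSO wells median and 100% = median of wells with control inhibitor compound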
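Material – parasite MetRS enzyme · Medium – HEPES-MgCl2-KCl buffer plus DTT, spermine, BSA, pyrophosphatase · Reagent – ATP, methionine and E. coli bulk tRNA substrates · Times – 15 min enzyme-compound preincubation, 2 h reaction, 10 min detection, 25 °C · Measured by – luminescence of leftover ATP · Evaluation – percent inhibition relative to median high and low control wells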
Neddyl inh conf = confirmation of human cullin neddylation inhibitors. shares compounds with Neddyl block. TR-FRET cullin neddylation biochemical assay. calls only at 25 µM. 1,800 compounds, 13% hits. AID 652217; in the data active = inhibition above about 40%;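 also: neddylation substrate is the cullin 1 ring ligase complex with SKP2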
CSN deneddyl val = validation of inhibitors of human CSN-mediated cullin deneddylation; inhibition, % at 16.6 µM; shares compounds with CSN inh; Csn5 deneddylation of SCF-Nedd8OG, fluorescence polarization, 90 min; AID 720654; 540 compounds, 62% hits; in the data active = inhibition above about 50%;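 also: 0% = DMSO with enzyme and 100% = no enzyme wells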
MMP-2 counter = blocks human MMP-2 in a CSN deneddylation counter-screen | shares compounds with CSN inh | recombinant MMP-2, FRET substrate fluorescence, 60 min | inhibition, % at 16.6 µM | 540 compounds, 33% hits | AID 720655;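 active = corrected plate-normalized z-score of 5 or more, or -5 or less, or inhibition of 15% or more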;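 also: plate controls were DMSO wells with enzyme for no effect and buffer wells lacking MMP-2 for full effect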
Thrombin cntr = counter-screen for CSN deneddylation inhibitors: bovine thrombin inhibition | shares compounds with CSN inh | bovine thrombin cleavage of Ub4-pepOG, fluorescence polarization | inhibition, % at 16.6 µM | 540 compounds, 49% hits;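 active = inhibition at or above a set limit, with a fluorescence interference ratio between 0.5 and a set maximum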
* marks the source's active call; other numbers are inactive results; i = inactive; nt = not tested or not shown; + = active, no number.

SMILES | Rpn11 inh | Neddyl block | PREPL inh | HNF4A DNA FP | CSN inh | TbMetRS inhib | Neddyl inh conf | CSN deneddyl val | MMP-2 counter | Thrombin cntr
Brc1ccc(CSc2ccc3nnc(-c4ccccn4)n3n2)cc1 | 12.9 | -70.5 | 45.1* | -0.8 | -5.2 | 0.1 | nt | nt | nt | nt
COc1ccc(CSCC(=O)N/N=C/c2ccccc2O)cc1 | -0.1 | 39.2* | -5.9 | 0.1 | 0.5 | 2.4 | i | nt | nt | nt
CC(C)(C)c1ccc(Cn2c(=N)n(CC(O)c3ccco3)c3ccccc32)cc1 (stereo unspecified) | nt | 27.5 | 29.2 | 31.1 | 67.8* | -0.1 | nt | 92.3* | -5.7 | 2.1
Cc1ccc(S(=O)(=O)NC(=O)C2(C)CCN2C(=O)c2ccccc2)cc1 (stereo unspecified) | 8.2 | -5.0 | nt | 6.0 | -6.2 | 0.5 | nt | nt | nt | nt
COc1ccc2oc(=O)c(C(=O)NCCc3ccc(OC)c(OC)c3)cc2c1 | 1.0 | 48.2* | 11.2 | -0.4 | 0.6 | 0.1 | i | nt | nt | nt
O=C1CCCC2=C1C(c1ccco1)Nc1ccc3ccccc3c12 (stereo unspecified) | -33.4 | 54.1* | 10.1 | -32.7 | 39.6* | -0.7 | nt | nt | 17.3* | 7.8
CC1CC(C)CN(S(=O)(=O)c2ccc(C(=O)OCC(=O)Nc3ccccc3)cc2)C1 (stereo unspecified) | -0.9 | 1.8 | nt | -0.6 | 2.6 | -0.3 | nt | nt | nt | nt
Cn1cnnc1SC/C(O)=C(\C#N)c1nc2ccccc2[nH]1 | 5.8 | 5.3 | 7.5 | 2.6 | -1.6 | 0.6 | nt | nt | nt | nt
Cc1cc(/C=C2\SC(=S)N(Cc3ccco3)C2=O)c(C)n1-c1cccnc1 | nt | -13.5 | nt | 119.6 | 79.4* | -0.2 | nt | nt | -7.3 | -50.4
O=C(COc1ccc(/C=C2/NC(=O)NC2=O)cc1)Nc1ccc(F)cc1 | 5.5 | 34.2 | 15.5 | -0.7 | 7.1 | 0.2 | nt | nt | nt | nt
CC(C)CC(=NNC(=O)c1ccncc1)c1cc(Cl)ccc1O | nt | nt | nt | 97.7 | 62.8* | -0.2 | nt | 71.4* | -51.4* | 46.4*
COc1cc2cc(Oc3ccc4ccc(=O)oc4c3)c(=O)oc2cc1OC1OC(COC(=O)CC(C)(O)CC(=O)O)C(O)C(O)C1O (stereo unspecified) | -6.8 | nt | 13.6 | -5.2 | 9.3 | 0.8 | nt | nt | nt | nt
COc1ccc(OC)c(C(C(=O)NC2CCCCC2)N(C(=O)c2snc(C(N)=O)c2N)c2ccccc2OC)c1 (stereo unspecified) | -0.5 | -173.0 | 10.8 | 3.5 | -2.8 | -1.1 | nt | nt | nt | nt
O=C(Nc1ccc(N2CCOCC2)cc1N1CCOCC1)c1ccc([N+](=O)[O-])cc1 | 3.4 | -27.8 | 17.1 | 2.8 | 73.8* | -0.1 | nt | nt | nt | nt
Cc1cc(NC(=O)c2cncc(Br)c2)ccc1NC(=O)c1cc2ccccc2o1 | 22.7 | nt | 5.0 | 22.2 | 59.8* | 0.0 | nt | 9.7 | 15.8* | -10.9
CCOC(=O)C1=C(C)N=c2sc(=Cc3cc(Cl)c(OCC(=O)O)c(Cl)c3)c(=O)n2C1c1cccc(OC)c1 (stereo unspecified) | nt | 9.3 | nt | 97.2* | 64.1* | -1.3 | nt | 16.6 | 1.9 | 49.2*
CCN1C(N(C)CCc2cccs2)=N[C@@H](c2ccccc2)C(C(=O)OC)=C1C | -18.7 | -15.4 | 5.0 | 0.8 | -1.6 | 0.2 | nt | nt | nt | nt
CN(CC(=O)Nc1cccc(F)c1)C(=O)Cc1ccsc1 | -3.9 | -0.3 | nt | 1.7 | 0.6 | -0.3 | nt | nt | nt | nt
O=C(/C=C/c1ccc([N+](=O)[O-])cc1)/C=C/c1ccco1 | 6.1 | -13.5 | 8.6 | -23.5 | 46.4* | 0.5 | nt | 76.7* | 10.3 | 9.3
COc1ccc2oc(C(=O)CCC(=O)O)c(N)c2c1 | 11.2 | 48.0* | 3.8 | -2.0 | -1.8 | 0.4 | i | nt | nt | nt
CN(C)c1ccc(/C=C/c2ccc3ccccc3n2)cc1 | nt | nt | 60.2* | 79.0 | 50.1* | -3.2 | nt | 87.8* | -20.1 | 17.1*
COc1cccc(OC)c1C(=O)Nc1cccc(S(=O)(=O)Nc2ccccc2Cl)c1 | -1.8 | -6.4 | 2.6 | 1.6 | 3.4 | -0.1 | nt | nt | nt | nt
O=C(Nc1cccc(-c2nc3ccccc3[nH]2)c1)c1cccc(NC(=O)c2ccco2)c1 | 3.9 | nt | -4.4 | 16.8 | 57.0* | 2.0 | nt | 25.2 | 8.8 | -9.1
